The species named for one assay is Homo sapiens. As to the kind of experiment: Selectivity ratio of Ki for human D2 receptor expressed in HEK293 cells to Ki for human D3 receptor expressed in HEK293 cells. The class given is cell-based.
Assay [1] has as its target T1, D(2) dopamine receptor (Homo sapiens, UniProt P14416). As to the kind of experiment: Displacement of [3H]-sulpiride from human D2 receptor expressed in HEK293 cells at 100 nM after 150 mins by liquid scintillation counting method relative to control. The class given is cell-based. For orientation: Displacement assays read how much labelled ligand stays bound in the presence of the test substance.

The target of assay [2] is T1, D(2) dopamine receptor. As to the kind of experiment: Displacement of [3H]-sulpiride from human D2 receptor expressed in HEK293 cells at 30 uM after 150 mins by liquid scintillation counting method relative to control. In kind it is cell-based. In outline:
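HEK 293 cells transiently transfected with D2R plasmid, kept in serum-free MEM for 4 h and then serum-containing MEM for 24 h, seeded and left overnight. Whole cells were incubated with 2.2 nM [3H]-sulpiride plus test compound for 150 min at 4 °C, rinsed with ice-cold MEM, and lysed in 1% SDS. Bound radioactivity was read by liquid scintillation counting.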

Assay [3] has as its target T1, D(2) dopamine receptor. Description: Displacement of [3H]-sulpiride from human D2 receptor expressed in HEK293 cells after 150 mins by liquid scintillation counting method. The class given is cell-based. A digest of the protocol: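 HEK 293 cells transfected with D2R plasmid, cultured in MEM without then with fetal bovine serum (4 h, 24 h). Seeded overnight, then intact cells incubated with [3H]-sulpiride (2.2 nM) plus compounds for 150 min at 4 °C. Cells were rinsed in ice-cold MEM, lysed in 1% SDS, and counted by liquid scintillation. IC50 from nonlinear dose-response fit; Ki by Cheng-Prusoff.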

The target in assay [4] is T2, D(3) dopamine receptor (Homo sapiens, UniProt P35462). Description: Displacement of [3H]-sulpiride from human D3 receptor expressed in HEK293 cells after 150 mins by liquid scintillation counting method. In kind it is cell-based.
T2 sequence (P35462 whole entry): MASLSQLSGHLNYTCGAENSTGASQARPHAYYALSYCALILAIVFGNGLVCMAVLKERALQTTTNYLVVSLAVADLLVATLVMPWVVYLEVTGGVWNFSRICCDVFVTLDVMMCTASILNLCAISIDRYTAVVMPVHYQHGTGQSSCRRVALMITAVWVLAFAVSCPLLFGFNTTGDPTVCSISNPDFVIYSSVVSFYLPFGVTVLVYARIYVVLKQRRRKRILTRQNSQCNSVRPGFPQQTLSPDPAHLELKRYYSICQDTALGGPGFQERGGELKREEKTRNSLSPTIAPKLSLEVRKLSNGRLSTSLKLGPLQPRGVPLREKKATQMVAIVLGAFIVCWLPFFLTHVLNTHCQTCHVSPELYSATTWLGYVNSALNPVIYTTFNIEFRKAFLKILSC
Assay [5] concerns the target T2, D(3) dopamine receptor. Description: Potency index, ratio of N-(4-(4-(2,4-dichlorophenyl)piperazin-1-yl)butyl)-1H-indole-2-carboxamide hydrochloride Ki to compound Ki for displacement of [3H]-sulpiride from human D3 receptor expressed in HEK293 cells. The class given is cell-based.
The target in assay [6] is T2, D(3) dopamine receptor. As to the kind of experiment: Potency index, ratio of quinpirole EC50 to compound EC50 for agonist activity at human D3 receptor expressed in HEK293 cells. In kind it is functional, cell-based.
Assay [7] concerns the target T2, D(3) dopamine receptor. As to the kind of experiment: Agonist activity at human D3 receptor expressed in HEK293 cells assessed as inhibition of forskolin-induced cAMP accumulation after 4 hrs by luciferase reporter gene assay. The class given is functional, cell-based.

Values joined by “and” are separate entries in the source; they are usually repeats but may differ in a detail not shown here. Identical values can stand only once. A value given as a limit tells only on which side of the number the result lay.

From ChEMBL document CHEMBL4257542, “Design, synthesis, and evaluation of bitopic arylpiperazine-phthalimides as selective dopamine D3 receptor agonists” (Medchemcomm, 2018) come the findings set out here.

The inhibition is the change of the read-out against control, counted positive when it falls. As a reminder, the Ki is the dissociation constant of the complex between target and ligand, obtained from inhibition or displacement. Lower therefore signals a stronger hold on the target. One may read the EC50 as the concentration at which the effect is half-maximal.

T1 sequence (P14416 whole entry): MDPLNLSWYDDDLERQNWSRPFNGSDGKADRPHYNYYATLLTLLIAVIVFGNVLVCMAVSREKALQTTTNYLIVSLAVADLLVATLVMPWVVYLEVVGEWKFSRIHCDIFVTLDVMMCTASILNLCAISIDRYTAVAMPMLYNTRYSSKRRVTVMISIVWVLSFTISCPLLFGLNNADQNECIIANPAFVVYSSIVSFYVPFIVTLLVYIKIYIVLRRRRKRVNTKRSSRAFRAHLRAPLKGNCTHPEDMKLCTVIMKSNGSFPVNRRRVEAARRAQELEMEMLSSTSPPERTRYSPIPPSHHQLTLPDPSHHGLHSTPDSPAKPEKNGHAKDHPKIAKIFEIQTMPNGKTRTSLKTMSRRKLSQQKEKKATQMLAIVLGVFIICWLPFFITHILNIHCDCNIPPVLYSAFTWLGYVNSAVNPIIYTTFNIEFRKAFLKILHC

As to `O=C(CCCCN1CCN(c2ccc(Cl)cc2Cl)CC1)Nc1nc2ccccc2s1`, the Ratio Ki in the assay listed under Homo sapiens was 63.8.

In the case of `O=C1c2ccccc2C(=O)N1CCCCN1CCN(c2ccc(Cl)cc2Cl)CC1`, the inhibition at D(2) dopamine receptor [1] was 30.2%. On the same count and under the same terms, with `O=C1c2ccccc2C(=O)N1CCCCN1CCN(c2ccc(F)cc2)CC1` the figure was -6.3%.

As for `O=C1c2ccccc2C(=O)N1CCCCN1CCN(c2ccc(Cl)cc2F)CC1`, the inhibition on D(2) dopamine receptor [1] was 2.8%. For the molecule `O=C1c2ccccc2C(=O)N1CCCCN1CCN(c2cccc(C(F)(F)F)c2)CC1`, the inhibition at D(2) dopamine receptor [1] was 37.9% and 44%. With `O=C(NCCCCN1CCN(c2ccc(Cl)cc2Cl)CC1)c1cc2ccccc2[nH]1`, the inhibition on D(2) dopamine receptor [2] was under 50%; at D(2) dopamine receptor [1] it was 22.7%. Also, the Ki at D(2) dopamine receptor [3] was over 23900 nM.

Regarding `CCN1CCCC1CNC(=O)c1cc(S(N)(=O)=O)ccc1OC` (configuration not stated), the inhibition at D(2) dopamine receptor [1] came to 92.2%. As to `COc1ccccc1C1CCN(CCCCN2C(=O)c3ccccc3C2=O)CC1`, the inhibition on D(2) dopamine receptor [1] amounted to 92.2%.

On to `O=C(CCCCN1CCN(c2ccccc2F)CC1)Nc1nc2ccccc2s1`, for which the Ratio Ki in the assay listed under Homo sapiens was 45.

On to `O=C1c2ccccc2C(=O)N1CCCCN1CCN(c2cccc(Cl)c2Cl)CC1`, for which, at D(2) dopamine receptor [1], the inhibition was 70.3%. For the molecule `O=C1c2ccccc2C(=O)N1CCCCN1CCN(c2cccc(Cl)c2)CC1`, the inhibition at D(2) dopamine receptor [1] turned out to be 64.8%. The same measure, in the same setting: with `O=C1c2ccccc2C(=O)N1CCCCN1CCN(c2c(F)cccc2F)CC1` the figure was 10.3%; with `O=C1c2ccccc2C(=O)N1CCCCN1CCN(c2cc(C(F)(F)F)ccc2F)CC1`, -4.7%.

Regarding `O=C1c2ccccc2C(=O)N1CCCCN1CCN(c2ccccc2F)CC1`, the inhibition on D(2) dopamine receptor [1] was determined as 31.8%. For `O=C1c2ccccc2C(=O)N1CCCCN1CCN(c2cccc(F)c2F)CC1`, the inhibition on D(2) dopamine receptor [1] amounted to 17.7%. Moreover, the Ki on D(3) dopamine receptor [4] came out at 19.3 nM; on D(2) dopamine receptor [3], 2160 nM. For the same molecule, the Ratio Ki was 21 at D(3) dopamine receptor [5] and 112 in the assay filed under Homo sapiens. Besides, the Ratio EC50 on D(3) dopamine receptor [6] lay within 199 to 200. Besides, the EC50 on D(3) dopamine receptor [7] amounted to 0.00048 nM. For `O=C(NCCCCN1CCN(c2cccc(Cl)c2Cl)CC1)c1cc2ccccc2[nH]1`, the EC50 at D(3) dopamine receptor [7] came to 0.026 nM.

Consider `O=C1c2ccccc2C(=O)N1CCCCN1CCN(c2ccc(F)cc2F)CC1`, for which the inhibition at D(2) dopamine receptor [1] amounted to 4.8%. Same read-out and setting: under `O=C1c2ccccc2C(=O)N1CCCCN1CCC(n2c(=O)[nH]c3cc(Cl)ccc32)CC1` stands 56.1%; under `O=C1c2ccccc2C(=O)N1CCCCN1CCN(c2ccccc2Cl)CC1`, 28.7%.
